Published values pooled from the literature.
Lines come from different studies, so protocols differ.
gag-pol reverse transcriptase: Gag-Pol polyprotein, reverse transcriptase (gag-pol, Human immunodeficiency virus 1, UniProt P03366)
gyrA: DNA gyrase subunit A (gyrA, Escherichia coli K-12, UniProt P0AES4)
EP300: Histone acetyltransferase p300 (EP300, Homo sapiens, UniProt Q09472)

For N#Cc1ccc(Nc2nc(N)cc(Oc3c(F)cc(-c4ccccc4)cc3F)n2)cc1, the IC50 was 70 nM (gag-pol reverse transcriptase; enzyme activity; inhibitor).
Cc1cc(C)cc(S(=O)(=O)c2c(C(=O)NCCCCCNS(=O)(=O)c3ccc(C#N)cc3)[nH]c3ccc(Cl)cc23)c1 gave an IC50 of 160 nM (gag-pol reverse transcriptase; enzyme activity; inhibitor; ELISA).
CN1CCN(c2ccc(Nc3ncc4cc(C#N)c(=O)n(C5CCCC5)c4n3)cc2)CC1 has an IC50 of greater than 10000 nM (Serine/threonine-protein kinase WNK2 (WNK2, Homo sapiens, UniProt Q9Y3S1); enzyme activity; inhibitor).
With CC(C)Oc1c(NC(=O)c2ccc(NC(=O)[C@H](CC(N)=O)NC(=O)c3ccc(NC(=O)c4cc(C#N)cn4C)cc3)cc2)ccc(C(=O)Nc2ccc(C(=O)O)cc2)c1O the IC50 was 700 nM (gyrA; enzyme activity; inhibitor).
Cc1ccc(S(=O)(=O)NCCNC(=O)c2[nH]c3ccc(Cl)cc3c2S(=O)(=O)c2cc(C)cc(C)c2)cc1 has an IC50 of 75 nM (gag-pol reverse transcriptase; enzyme activity; inhibitor; ELISA).
The IC50 of CC(C)COc1c(NC(=O)c2ccc(NC(=O)[C@H](CC(N)=O)NC(=O)c3ccc(NC(=O)c4ccc([N+](=O)[O-])cc4)cc3)cc2)ccc(C(=O)Nc2ccc(C(=O)O)cc2)c1O is reported as 900 nM (gyrA; enzyme activity; inhibitor).
The IC50 of C(/C=C/c1sc2c3ccccc3ccc2[n+]1CCCc1ccccc1)=C1/Sc2c(ccc3ccccc23)N1CCCc1ccccc1 is reported as 1500 nM (Protein arginine N-methyltransferase 6 (PRMT6, Homo sapiens, UniProt Q96LA8); enzyme activity; inhibitor; radiometric).
COc1ccc(S(=O)(=O)NCCNC(=O)c2[nH]c3ccc(Cl)cc3c2S(=O)(=O)c2cc(C)cc(C)c2)cc1 gave an IC50 of 94 nM (gag-pol reverse transcriptase; enzyme activity; inhibitor; ELISA).
CC(C)Oc1c(NC(=O)c2ccc(NC(=O)[C@H](CC(N)=O)NC(=O)c3ccc(NC(=O)c4ccc(C5(C(F)(F)F)N=N5)cc4)cc3)cc2)ccc(C(=O)Nc2ccc(C(=O)O)cc2)c1O gave an IC50 of 16000 nM (gyrA; enzyme activity; inhibitor).
N#Cc1ccc(Nc2nc(N)cc(Oc3ccc(-c4ccc(C#N)cc4)cc3Cl)n2)cc1 has an IC50 of 30 nM (gag-pol reverse transcriptase; enzyme activity; inhibitor).
The IC50 of Cc1cc(C)cc(S(=O)(=O)c2c(C(=O)NCCCNS(=O)(=O)c3ccc(C#N)cc3)[nH]c3ccc(Cl)cc23)c1 is reported as 100 nM (gag-pol reverse transcriptase; enzyme activity; inhibitor; ELISA).
The IC50 of N#Cc1ccc(Nc2nc(N)cc(Oc3ccc(-c4cccc(F)c4)cc3)n2)cc1 is reported as 330 nM (gag-pol reverse transcriptase; enzyme activity; inhibitor).
CC(C)Oc1c(NC(=O)c2ccc(NC(=O)[C@H](CC(N)=O)NC(=O)c3ccc(NC(=O)c4ccc(NC(N)=O)cc4)cc3)cc2)ccc(C(=O)Nc2ccc(C(=O)O)cc2)c1O gave an IC50 of 8700 nM (gyrA; enzyme activity; inhibitor).
CCCCCCCCCCCCCCCc1cccc(O)c1C(=O)O gave an IC50 of greater than 200000 nM (EP300; enzyme activity; inhibitor; radiometric).
For N=C(N)NC(=O)c1nc(Cl)c(N)nc1N, the IC50 was 120000 nM (delm-1 (Caenorhabditis elegans, UniProt O45402); ion current; two-electrode voltage clamp; oocytes).
Cc1cc(C)cc(S(=O)(=O)c2c(C(=O)NCCCCCNS(=O)(=O)c3cccs3)[nH]c3ccc(Cl)cc23)c1 has an IC50 of 220 nM (gag-pol reverse transcriptase; enzyme activity; inhibitor; ELISA).
COc1ccc(S(=O)(=O)ON=C2C=C(C)C(=O)C(C)=C2)cc1 has an IC50 of 1980 nM (EP300; enzyme activity; inhibitor; fluorescence).
For CCN1CCN(Cc2ccc(C(=O)Nc3ccc(C)c(Oc4ccc5c(c4)CC(=O)N5)c3)cc2C(F)(F)F)CC1, the IC50 was 1810 nM (Tyrosine-protein kinase ABL1 (ABL1, Homo sapiens, UniProt P00519); enzyme activity; inhibitor).
